We go through 12 molecules from paper PMC4364388 (Biochimica et biophysica acta, 2015).

Data set [1] deals with T1, rat UT-A1 (Rattus norvegicus, UniProt Q62668).
T1 sequence (Q62668 1-929): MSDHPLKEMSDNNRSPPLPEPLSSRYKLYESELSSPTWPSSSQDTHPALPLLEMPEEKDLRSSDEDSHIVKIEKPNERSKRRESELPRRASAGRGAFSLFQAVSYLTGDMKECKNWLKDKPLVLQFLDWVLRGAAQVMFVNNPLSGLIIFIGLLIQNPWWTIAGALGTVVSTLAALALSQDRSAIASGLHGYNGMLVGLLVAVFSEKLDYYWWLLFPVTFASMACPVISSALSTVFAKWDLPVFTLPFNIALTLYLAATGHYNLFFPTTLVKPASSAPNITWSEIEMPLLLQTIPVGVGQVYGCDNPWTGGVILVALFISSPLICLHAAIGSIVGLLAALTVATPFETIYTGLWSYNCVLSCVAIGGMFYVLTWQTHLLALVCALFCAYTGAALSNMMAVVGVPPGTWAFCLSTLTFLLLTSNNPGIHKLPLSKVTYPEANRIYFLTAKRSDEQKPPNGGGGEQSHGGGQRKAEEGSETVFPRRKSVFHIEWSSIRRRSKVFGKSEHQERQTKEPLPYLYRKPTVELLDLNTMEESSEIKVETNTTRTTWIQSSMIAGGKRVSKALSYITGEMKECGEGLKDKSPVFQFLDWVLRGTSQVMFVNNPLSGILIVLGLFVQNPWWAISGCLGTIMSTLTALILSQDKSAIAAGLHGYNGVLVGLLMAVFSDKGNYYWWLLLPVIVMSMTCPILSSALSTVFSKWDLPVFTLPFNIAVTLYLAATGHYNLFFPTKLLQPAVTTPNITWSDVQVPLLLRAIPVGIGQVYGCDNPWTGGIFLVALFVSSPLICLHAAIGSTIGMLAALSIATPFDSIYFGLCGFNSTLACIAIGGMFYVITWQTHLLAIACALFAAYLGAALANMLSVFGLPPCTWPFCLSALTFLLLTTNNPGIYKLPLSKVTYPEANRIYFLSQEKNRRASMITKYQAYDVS
To be noted: read-out: UT-A1 IC50; earlier finding; cited from earlier work.

In data set [2] the target is T2, rat UT-B (Rattus norvegicus, UniProt P97689).
T2 sequence (P97689 1-384): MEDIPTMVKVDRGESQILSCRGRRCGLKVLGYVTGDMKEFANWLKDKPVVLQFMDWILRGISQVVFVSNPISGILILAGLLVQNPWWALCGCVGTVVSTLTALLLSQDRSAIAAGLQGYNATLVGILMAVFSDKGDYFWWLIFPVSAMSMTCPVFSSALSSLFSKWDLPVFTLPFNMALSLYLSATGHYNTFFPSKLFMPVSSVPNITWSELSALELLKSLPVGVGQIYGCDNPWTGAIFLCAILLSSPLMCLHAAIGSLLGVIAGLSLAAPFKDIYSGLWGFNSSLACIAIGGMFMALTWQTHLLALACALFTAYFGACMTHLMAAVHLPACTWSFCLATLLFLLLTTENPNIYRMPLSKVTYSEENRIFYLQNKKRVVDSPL
As to conditions: read-out: UT-B IC50; earlier finding; cited from earlier work.

Data set [3] addresses T2, rat UT-B. As to the kind of experiment: UT-B inhibition, erythrocyte lysis assay. The class given is cell-based. As to conditions: for IC50: 15 min incubation.
A further data set can be described thus: Water solubility. The class given is physicochemical.
In another data set the test system is rats. To be noted: listed as DMTU; cited from earlier work.
The target of data set [4] is T1, rat UT-A1. The experiment in a line: UT-A1 inhibition assay. As to conditions: for IC50: UT-A1 IC50, MDCK cells expressing rat UT-A1, YFP and AQP1, 20 min incubation; for Selectivity for UT-A1 vs. UT-B inhibition: comparison of IC50 values for UT-A1 and UT-B. It counts as cell-based.
In another data set the test system is MDCK cells. As to the kind of experiment: Cytotoxicity to MDCK cells. It counts as cell-based, canine. As to conditions: at solubility limit.
In data set [5] the target is T1, rat UT-A1. As to the kind of experiment: Functional studies of UT-A1 inhibition. It counts as cell-based. An outline of the steps:
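MDCK cells stably co-expressing rat UT-A1, YFP-H148Q/V163S and human AQP1 were plated 24 h before assay. Reversibility: 15 min with 0.2 mM test compound, two PBS washes, then assay. Kinetics: 0.2 mM added at varied times before assay. Urea dependence: concentration-response at 80–1,600 mM urea gradients. Read-out was YFP fluorescence 7 s after urea addition, normalised to negative and positive controls.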

[6] abbreviates: read-out: UT-B IC50, rat erythrocyte lysis assay.
[7] abbreviates: UT-B IC50, rat erythrocyte lysis assay.

In brackets after ≈: the same amount, converted by molar mass. Several values for one entry are separate records, joined by “and”; a condition that tells them apart may be missing. Identical values can stand only once. Like-named read-outs stand apart in the source and are kept apart here.

As usually defined, the IC50 is the midpoint of a concentration-inhibition curve. Consider `CNC(=S)NC` [Compound 1, N, N′-dimethylthiourea], for which the IC50 at rat UT-A1 [1] is 2000 to 3000 µM; on rat UT-B [2], 2000 to 3000 µM; at rat UT-B [3] (setting [6]), 3900 ± 600 µM. The Water solubility in “Water solubility” is 7900 mM. The Solubility in saline in “Water solubility” (saline) is more than 50 mg/mL. In the data set on rats, the Diuretic action result was “reduce urinary osmolality in rats and produce a salt-sparing diuresis”.

As for `NC(N)=S` [Compound 2], the “UT-B inhibition activity (in words)” value on rat UT-B [3] is “significant loss of UT-A1 and UT-B inhibition activity”. Moreover, the IC50 on rat UT-B [3] (setting [6]) was more than 25000 µM. Also, on rat UT-A1 [4], the “UT-A1 inhibition activity (in words)” value is “significant loss of UT-A1 and UT-B inhibition activity”.

Regarding `CNC(=O)NC` [Compound 3, dimethylurea], the “UT-B inhibition activity (in words)” value on rat UT-B [3] was “loss of activity”. Moreover, at rat UT-B [3] (setting [6]), the IC50 was 14000 ± 2000 µM. Also, the “UT-A1 inhibition activity (in words)” value at rat UT-A1 [4] is on record as “loss of activity”.

Take `CN(C)C(=S)N(C)C` [Compound 5, Tetramethylthiourea]: at rat UT-B [3], the “UT-B inhibition activity (in words)” value is “inactive”. The IC50 on rat UT-B [3] (setting [7]) is more than 25000 µM. Moreover, on rat UT-A1 [4], the “UT-A1 inhibition activity (in words)” value is “inactive” and the IC50 was more than 25000 µM.

For `NC(=S)Nc1ccccc1` [Compound 9, phenylthiourea], on rat UT-B [3], the “UT-B inhibition activity (in words)” value is recorded as “potencies comparable to DMTU”. The same molecule yielded an IC50 against rat UT-B [3] (setting [7]) of 14000 ± 1000 µM. In addition, at rat UT-A1 [4], the “UT-A1 inhibition activity (in words)” value was “potencies comparable to DMTU” and it took 8800 ± 300 µM to reach half-maximal inhibition (IC50).

Regarding `NC(=S)Nc1ccc([N+](=O)[O-])cc1` [Compound 18, 4-nitrophenylthiourea], the figures for the IC50 against rat UT-B [3] (setting [7]) and at rat UT-A1 [4] were 10000 ± 1000 µM and 1300 ± 300 µM, respectively. In addition, at rat UT-A1 [4], the “Selectivity for UT-A1 vs. UT-B inhibition” value is on record as “UT-A1 selective”.

Turning to `NC(=S)Nc1ccc(Cl)c(Cl)c1` [Compound 21, 3,4-dichlorophenylthiourea], the results for the IC50 against rat UT-B [3] (setting [7]) and against rat UT-A1 [4] were 400 ± 100 µM and 1500 ± 400 µM, respectively.

In the case of `NC(=S)c1ccncc1` [Compound 26, thioisonicotinamide], the 50% inhibitory concentration (IC50) on rat UT-B [3] (setting [6]) is 2800 ± 500 µM. Also, the “Selectivity for UT-A1 vs. UT-B inhibition” value at rat UT-A1 [4] is given as “selective for UT-B over UT-A1”.

With `NC(=S)c1cccnc1` [Compound 27, thionicotinamide], the IC50 is 10000 ± 2000 µM against rat UT-B [3] (setting [7]) and more than 25000 µM against rat UT-A1 [4].

What is called solubility is how much of the substance goes into solution per volume. A higher solubility goes with much dissolved substance. For the molecule `NC(=S)Nc1cccc([N+](=O)[O-])c1` [Compound 32, 3-nitrophenylthiourea], the “Cytotoxicity to MDCK cells” value in the data set on MDCK cells is “no cytotoxicity”. Besides, the 50% inhibitory concentration (IC50) against rat UT-B [3] (setting [7]) was ~200 µM and 200 µM. The molecule further returned a solubility in the data set “Water solubility” (water) of 0.64 mM (≈ 126 µg/mL). Besides, on rat UT-A1 [4], the “IC50 improvement relative to 18” value is listed as approximately 6 fold; the IC50 was ~200 µM and 200 µM; the “Selectivity for UT-A1 vs. UT-B inhibition” value is “non-selective”. In addition, the “Kinetics of UT-A1 inhibition” value at rat UT-A1 [5] (0.2 mM added at different times prior to assay) is “very rapid”. Besides, on rat UT-A1 [5] (0.2 mM, 15 min incubation, washed twice), the “Reversibility of UT-A1 inhibition” value is listed as “fully reversible”. Besides, the “Inhibition mechanism from urea concentration-dependence of IC50” value at rat UT-A1 [5] (urea gradients 80 to 1,600 mM) is recorded as “competitive inhibition mechanism”.

Turning to `NC(=S)c1ccncc1` [thioisonicotinamide], at rat UT-B [3] (setting [6]), the IC50 was determined as 2800 µM. For the same molecule, at rat UT-A1 [4], the “Selectivity for UT-A1 vs. UT-B inhibition” value was “UT-B selective”.

cyclohexylthiourea [Compound 12]: at rat UT-B [3], the “UT-B inhibition activity (in words)” value is “potencies comparable to DMTU”. Moreover, the IC50 at rat UT-B [3] (setting [6]) came out at 5200 ± 600 µM. For the same molecule, the “UT-A1 inhibition activity (in words)” value at rat UT-A1 [4] is on record as “potencies comparable to DMTU”.
